The target in experiment [1] is Mu-type opioid receptor (Cavia porcellus, UniProt P97266). In words: Compound was evaluated for the binding affinity to Opioid receptor mu using [3H]DAMGO as radioligand in guinea pig brain membrane.
Experiment [2] addresses Kappa-type opioid receptor (Cavia porcellus, UniProt P41144). In words: Compound was evaluated for the binding affinity to opioid receptor kappa using [3H]-EK as radioligand in guinea pig brain membrane. In outline:
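Radioligand displacement in guinea pig brain membranes, modified from an earlier published method. [3H]EK was used with 1 μM DAMGO present to block μ sites.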

A short description of experiment [3]: Compound was evaluated for the binding affinity to opioid receptor delta.

Chain of Mu-type opioid receptor (P97266 whole entry): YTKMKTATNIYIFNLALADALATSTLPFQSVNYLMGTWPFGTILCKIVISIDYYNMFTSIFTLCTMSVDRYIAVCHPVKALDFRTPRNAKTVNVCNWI
Chain of Kappa-type opioid receptor (P41144 whole entry): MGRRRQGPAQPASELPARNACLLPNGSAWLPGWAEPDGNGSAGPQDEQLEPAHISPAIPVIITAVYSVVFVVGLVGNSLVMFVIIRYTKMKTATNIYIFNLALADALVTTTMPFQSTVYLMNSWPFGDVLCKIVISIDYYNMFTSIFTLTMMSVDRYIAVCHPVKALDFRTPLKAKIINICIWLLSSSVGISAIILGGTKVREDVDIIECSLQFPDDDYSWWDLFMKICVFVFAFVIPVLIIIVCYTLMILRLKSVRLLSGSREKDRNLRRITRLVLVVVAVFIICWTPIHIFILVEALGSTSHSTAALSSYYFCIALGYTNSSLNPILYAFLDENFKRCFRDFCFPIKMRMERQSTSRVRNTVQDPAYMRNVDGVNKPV

On to `Oc1ccc2c3c1O[C@H]1c4oc5ccccc5c4C[C@@]4(O)[C@@H](C2)N(CC2CC2)CC[C@]314` [CAS_111555-58-9], for which the inhibition constant (Ki) (commonly a dissociation constant, usually derived from enzyme kinetics or from competition with a known ligand) in experiment [1] was determined as 18.8 nM; in experiment [2], 154 nM. Consider `Oc1ccc2c3c1O[C@H]1C(c4c[nH]c5ccccc45)=CC[C@@]4(O)C(C2)N(CC2CC2)CC[C@]314` [4-cyclopropylmethyl-14-(1H-3-indolyl)-(1S,13S,17S)-12-oxa-4-azapentacyclo[9.6.1.01,13.05,17.07,18]octadeca-7(18),8,10,14-tetraene-10,17-diol], for which the Ki in experiment [3] was 0.99 nM. `Oc1ccc2c3c1O[C@H]1c4nc5ccccc5nc4C[C@@]4(O)[C@@H](C2)N(CC2CC2)CC[C@]314`: the Ki amounted to 7.3 nM in experiment [1] and 191 nM in experiment [2]. In the same order, the values of `Cn1c2c(c3c1[C@@H]1Oc4c(O)ccc5c4[C@@]14CCN(CC1CC1)[C@H](C5)[C@]4(O)C3)CCCC2` are 16.8 nM and 203 nM. The matching figures for `Oc1ccc2c3c1O[C@H]1C(c4ccccc4)=CC[C@@]4(O)[C@@H](C2)N(CC2CC2)CC[C@]314`: 0.005 nM and 0.01 nM.

For the origin of these results see BindingDB's records for doi:10.1021/jm00109a027 (University of Minnesota, 1991).
